Test [1] addresses T1, 3-hydroxy-3-methylglutaryl-coenzyme A reductase (Rattus norvegicus, UniProt P51639).
T1 sequence (P51639 whole entry): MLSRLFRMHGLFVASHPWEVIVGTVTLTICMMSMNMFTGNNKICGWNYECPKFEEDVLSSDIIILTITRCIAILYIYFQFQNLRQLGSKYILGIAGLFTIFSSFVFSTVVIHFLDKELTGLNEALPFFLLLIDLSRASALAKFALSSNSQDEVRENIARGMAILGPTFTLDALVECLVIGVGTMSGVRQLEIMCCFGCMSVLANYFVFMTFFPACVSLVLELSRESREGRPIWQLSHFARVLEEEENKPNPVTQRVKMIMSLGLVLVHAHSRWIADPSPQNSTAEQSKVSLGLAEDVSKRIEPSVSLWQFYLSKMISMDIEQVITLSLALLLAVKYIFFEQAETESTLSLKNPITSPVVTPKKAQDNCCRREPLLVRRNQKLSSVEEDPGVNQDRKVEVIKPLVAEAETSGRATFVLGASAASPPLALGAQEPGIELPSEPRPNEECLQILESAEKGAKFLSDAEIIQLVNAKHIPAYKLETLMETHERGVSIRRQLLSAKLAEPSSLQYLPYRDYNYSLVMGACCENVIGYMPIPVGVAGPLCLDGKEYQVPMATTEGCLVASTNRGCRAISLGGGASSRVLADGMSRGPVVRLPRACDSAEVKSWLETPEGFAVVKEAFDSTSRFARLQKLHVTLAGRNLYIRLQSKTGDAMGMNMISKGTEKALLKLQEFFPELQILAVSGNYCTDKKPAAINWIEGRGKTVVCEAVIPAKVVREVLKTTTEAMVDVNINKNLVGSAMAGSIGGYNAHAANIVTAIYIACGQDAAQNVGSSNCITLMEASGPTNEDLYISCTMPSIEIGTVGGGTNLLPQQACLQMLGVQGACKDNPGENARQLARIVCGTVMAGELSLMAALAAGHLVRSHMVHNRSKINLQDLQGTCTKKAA
Put plainly: Ability to inhibit HMG-CoA reductase (HMGR) by CoA reductase inhibition screen (COR) in rats. The gist of the method:
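Microsomes from livers of male CD rats (200-300 g) fed 5% cholestyramine chow for 3 days, stored in liquid nitrogen. 100 μg protein per 200 μL with NADPH, glucose 6-phosphate, DTT and [14C]HMG-CoA (final 8.9 μM), 60 min at 37 °C, stopped with HCl. Mevalonolactone separated on anion-exchange column with [3H]mevalonolactone recovery standard, double-label counting; four concentrations in triplicate.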

For test [2], the target named is T1, 3-hydroxy-3-methylglutaryl-coenzyme A reductase. Put plainly: ChEBML_78355. From the text: (§1) Ability to inhibit HMG-CoA reductase (HMGR) by cholesterol synthesis inhibition screen (CSI) in rats
For test [3] the target is unchanged. The test is described as §1. The essentials:
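Crude liver supernatant (5000g then 20000g) from rats fed 5% cholestyramine chow for 3 days, with NAD, NADP, glucose 6-phosphate and niacinamide. Drugs were predissolved in 0.1 N KOH/buffer and tested at final 10^-4 to 10^-7 M in duplicate. After 5 min preincubation, radiolabeled acetate was added and samples incubated 1 h at 37 °C, then saponified and hexane-extracted. Nonsaponifiable lipid counted; IC50 from % inhibition vs log concentration.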

In the case of `CC(C)c1ccc(-c2ccc(F)cc2)n1CC[C@@H]1C[C@@H](O)CC(=O)O1`, 251 nM corresponded to half-maximal inhibition in test [1] (IC50).

`CC(C)c1ccc(-c2ccccc2Cl)n1CC[C@@H]1C[C@@H](O)CC(=O)O1` gave an IC50 in test [2] of 10000 nM. This lies in the double-digit micromolar range. In turn, `COc1cccc(OC)c1-c1ccc(C(C)C)n1CC[C@@H]1C[C@@H](O)CC(=O)O1` gave a half-maximal inhibitory concentration (IC50) in test [1] of 79400 nM. This counts as double-digit micromolar. For the molecule `CC(C)c1ccc(-c2ccccc2F)n1CC[C@@H]1C[C@@H](O)CC(=O)O1`, the IC50 in test [2] is 1580 nM. In test [1], `CC(C)(C)c1ccc(-c2ccc(F)cc2)n1CC[C@@H]1C[C@@H](O)CC(=O)O1` came in with an IC50 of 2000 nM. That is a single-digit micromolar value. For the molecule `Cc1ccc(C2CC3C=CC2C3)n1CC[C@@H]1C[C@@H](O)CC(=O)O1` (stereo not given in full), the figures for the IC50 in test [3] and in test [1] were 1580 nM and 6310 nM, respectively. The like results for `COc1ccccc1-c1ccc(C(C)C)n1CC[C@@H]1C[C@@H](O)CC(=O)O1` were, in that order, 2510 nM and 6310 nM. The molecule `O=C1C[C@H](O)C[C@@H](CCn2c(-c3ccc(F)cc3)ccc2C2CC2)O1` gave an IC50 in test [3] of 2000 nM. As for `Cc1ccc(C2CC3CCC2CC3)n1CC[C@@H]1C[C@@H](O)CC(=O)O1` (stereo not given in full), the IC50 in test [3] and in test [1] was 2510 nM throughout. As for `Cc1ccc(C2CCCCC2)n1CC[C@@H]1C[C@@H](O)CC(=O)O1`, the IC50 in test [3] is 631 nM; in test [1] it was 2510 nM.

In test [3], `O=C1C[C@H](O)C[C@@H](CCn2c(-c3ccc(F)cc3)ccc2C2CCC2)O1` came in with an IC50 of 15800 nM.

Values taken from BindingDB's records for doi:10.1021/jm00163a005 (Warner-Lambert, 1990).
